Results from paper PMC2923816 (Bioorganic & medicinal chemistry letters, 2010).
Where two headings read alike, the source gives them in different places.

Legend:
human haspin kinase = target: T1, human haspin kinase (Homo sapiens, UniProt Q8TF76); experiment: haspin kinase TR-FRET assay; format: biochemical
T1 sequence (Q8TF76 1-798): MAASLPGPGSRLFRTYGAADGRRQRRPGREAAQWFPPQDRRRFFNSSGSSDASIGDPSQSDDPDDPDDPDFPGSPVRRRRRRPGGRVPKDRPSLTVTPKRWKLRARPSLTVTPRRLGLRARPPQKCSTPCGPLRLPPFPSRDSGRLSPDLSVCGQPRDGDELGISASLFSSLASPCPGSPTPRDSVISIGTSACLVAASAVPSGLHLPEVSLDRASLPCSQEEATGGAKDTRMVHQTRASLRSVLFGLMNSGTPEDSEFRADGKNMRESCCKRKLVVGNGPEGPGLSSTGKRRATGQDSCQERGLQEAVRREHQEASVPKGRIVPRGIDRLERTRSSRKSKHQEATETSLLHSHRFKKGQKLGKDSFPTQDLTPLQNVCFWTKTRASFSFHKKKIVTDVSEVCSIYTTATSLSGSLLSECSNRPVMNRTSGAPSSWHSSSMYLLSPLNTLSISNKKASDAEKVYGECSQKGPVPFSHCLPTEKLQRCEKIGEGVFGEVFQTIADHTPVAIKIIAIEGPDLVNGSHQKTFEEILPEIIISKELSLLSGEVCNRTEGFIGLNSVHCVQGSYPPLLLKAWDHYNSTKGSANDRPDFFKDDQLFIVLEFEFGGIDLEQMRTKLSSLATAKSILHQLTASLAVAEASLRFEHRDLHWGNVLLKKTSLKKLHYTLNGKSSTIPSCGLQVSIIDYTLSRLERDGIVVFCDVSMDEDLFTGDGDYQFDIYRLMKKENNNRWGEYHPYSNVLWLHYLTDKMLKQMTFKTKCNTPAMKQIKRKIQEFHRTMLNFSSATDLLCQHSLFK
Method in brief: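 Human haspin activity measured by TR-FRET at varying test compound concentrations to give IC50, using the HTS format: histone H3 peptide substrate, with phosphorylated product (H3T3ph) detected by a europium-labelled phosphospecific monoclonal antibody. For the selectivity ratio, DYRK2 was assayed by 33P incorporation into Woodtide peptide with human N-terminal GST-fused DYRK2 and γ33P-ATP.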

human DYRK2 = target: T2, human DYRK2 (Homo sapiens, UniProt Q92630); experiment: DYRK2 kinase 33P-incorporation into Woodtide peptide; format: biochemical; conditions: read-out: IC50 DYRK2, Woodtide substrate
T2 sequence (Q92630 1-601): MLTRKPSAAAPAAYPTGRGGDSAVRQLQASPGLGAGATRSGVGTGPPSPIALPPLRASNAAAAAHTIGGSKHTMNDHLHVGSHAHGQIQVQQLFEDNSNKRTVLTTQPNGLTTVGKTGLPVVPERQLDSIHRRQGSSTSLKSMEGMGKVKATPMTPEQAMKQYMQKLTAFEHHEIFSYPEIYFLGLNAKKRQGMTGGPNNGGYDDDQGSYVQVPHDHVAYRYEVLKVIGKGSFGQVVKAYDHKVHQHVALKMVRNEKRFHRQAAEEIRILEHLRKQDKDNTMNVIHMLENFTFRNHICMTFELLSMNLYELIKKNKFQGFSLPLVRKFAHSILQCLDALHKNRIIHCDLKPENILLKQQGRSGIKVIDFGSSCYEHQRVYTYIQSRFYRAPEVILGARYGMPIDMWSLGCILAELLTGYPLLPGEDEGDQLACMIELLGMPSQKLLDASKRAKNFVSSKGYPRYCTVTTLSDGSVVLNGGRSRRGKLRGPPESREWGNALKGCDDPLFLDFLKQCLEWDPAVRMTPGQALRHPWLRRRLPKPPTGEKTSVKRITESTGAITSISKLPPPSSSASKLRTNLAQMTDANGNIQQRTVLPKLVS

[1] = read-out: IC50 haspin, TR-FRET assay

| selectivity for haspin over DYRK2 (human haspin kinase; ratio of IC50 values) [fold] | IC50 (human haspin kinase; [1]) [nM] | IC50 (human haspin kinase; read-out: haspin IC50) [nM] | IC50 (human DYRK2) [nM] | SMILES |
| --- | --- | --- | --- | --- |
| 180 | 55 | < 60 | 9900 | COc1ccc2nc3ccc(Cl)cc3c(SCCCN)c2c1 [Compound 33] |
|  | 2100 |  |  | COc1ccc2nc3ccc(OC)cc3c(SCCCN3C(=O)c4ccccc4C3=O)c2c1 [Compound 41] |
